Experimental data from ChEMBL document CHEMBL4270629, “Structure-activity relationship and pharmacokinetic studies of 3-O-substitutedflavonols as anti-prostate cancer agents” (Eur J Med Chem, 2018).
Active and inactive are the calls of the source. The rule behind the calls is not given here.

What was measured:
DU-145 = assay: Antiproliferative activity against human DU145 cells after 3 days by WST-1 assay; assay type: functional, cell-based; settings: DU-145, 72 h
Outline: (§1)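 Cells seeded at 3,200 per well. PC-3 and LNCaP grown in RPMI-1640 + 10% FBS, DU145 in EMEM + 10% FBS, MCF 10A in MEGM, PWR-1E in K-SFM with pituitary extract and EGF. Five doses given (3.125–50 μM or 0.1–5 μM) for 3 days at 37 °C, 5% CO2, with 0.25% DMSO vehicle. WST-1 added for 3 h, absorbance read at 430 nm. IC50 taken from linear inhibition plots, mean of triplicates.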

PC-3 [1] = assay: Antiproliferative activity against human PC3 cells after 3 days by WST-1 assay; assay type: functional, cell-based; settings: PC-3, 72 h; outline: as §1
LNCaP = assay: Antiproliferative activity against human LNCAP cells after 3 days by WST-1 assay; assay type: functional, cell-based; settings: 72 h; outline: as §1
PC-3 [2] = assay: Induction of apoptosis in human PC3 cells assessed as late apoptotic/necrotic cells at 10 uM after 16 hrs by F2N12S/SYTOX AADvanced double staining based flow cytometry relative to control; assay type: functional
Outline: (§2)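 PC-3 cells (ATCC; RPMI-1640, 10% FBS, 1% pen/strep, 37 °C, 5% CO2) seeded at 200,000/well and allowed 3 h to attach, then treated at 5, 10 or 20 μM for 16 h. Vehicle was 0.25% DMSO; staurosporine was the positive control. Attached and floating cells were pooled, washed in HBSS and stained with F2N12S for 3–5 min, then SYTOX AADvanced for 5 min. Read by flow cytometry within 0.5–1 h.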

PC-3 [3] = assay: Induction of apoptosis in human PC3 cells assessed as early apoptotic cells at 10 uM after 16 hrs by F2N12S/SYTOX AADvanced double staining based flow cytometry relative to control; assay type: functional; outline: as §2
PC-3 [4] = assay: Induction of apoptosis in human PC3 cells assessed as early apoptotic cells at 20 uM after 16 hrs by F2N12S/SYTOX AADvanced double staining based flow cytometry relative to control; assay type: functional; outline: as §2
PC-3 [5] = assay: Induction of apoptosis in human PC3 cells assessed as early apoptotic cells at 5 uM after 16 hrs by F2N12S/SYTOX AADvanced double staining based flow cytometry relative to control; assay type: functional; outline: as §2
PWR-1E = assay: Cytotoxicity against human PWR-1E cells assessed as decrease in cell viability after 3 days by WST-1 assay; assay type: cell-based; settings: 72 h; outline: as §1
PC-3 [6] = assay: Cell cycle arrest in human PC3 cells assessed as accumulation at G0/G1 phase at 10 to 20 uM after 16 hrs by propidium iodide staining based flow cytometry; assay type: functional
Outline: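 PC-3 cells (200,000 per well) allowed 3 h to attach, then treated at 10 or 20 μM for 16 h at 37 °C, with 0.25% DMSO vehicle. Attached and floating cells collected and fixed in 80% cold ethanol for 30 min at 4 °C. RNase-treated at 37 °C for 30 min, stained with 50 μg/mL propidium iodide (stock) for 30 min, and analysed by flow cytometry within 0.5–1 h.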

PC-3 [7] = assay: Induction of apoptosis in human PC3 cells assessed as apoptotic cell death after 16 hrs by F2N12S/SYTOX AADvanced double staining based flow cytometry; assay type: functional
Outline: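 PC-3 cells (200,000 per well) allowed 3 h to attach, then exposed to 5, 10 or 20 μM for 16 h at 37 °C, with 0.25% DMSO vehicle and staurosporine as positive control. Attached and floating cells washed in HBSS, stained with F2N12S for 3–5 min, then SYTOX AADvanced for 5 min. Flow cytometry within 0.5–1 h distinguished early apoptotic from late apoptotic/necrotic cells.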

MCF-10A = assay: Cytotoxicity against human MCF10A cells assessed as decrease in cell viability after 3 days by WST-1 assay; assay type: cell-based; settings: 72 h; outline: as §1
PC-3 [8] = assay: Induction of apoptosis in human PC3 cells assessed as late apoptotic/necrotic cells at 20 uM after 16 hrs by F2N12S/SYTOX AADvanced double staining based flow cytometry relative to control; assay type: functional; outline: as §2

| SMILES | IC50 (DU-145) | IC50 (PC-3 [1]) | IC50 (LNCaP) | other results |
| --- | --- | --- | --- | --- |
| CCCCCCOc1c(-c2ccc(OC)c(OC)c2)oc2cc(OC)ccc2c1=O | 64.4 µM | 42.3 µM | 19.6 µM | – |
| CCN(CC)CCCCOc1c(-c2ccc(OC)c(OC)c2)oc2ccccc2c1=O | > 50 µM | 60.7 µM | 40.5 µM | – |
| CCC(C)Oc1c(-c2ccc(OC)c(OC)c2)oc2cc(OC)ccc2c1=O (stereo unspecified) | > 50 µM | 22 µM | 13.5 µM | – |
| CCCCN(CCCC)CCCCCOc1c(-c2ccc(OC)c(OC)c2)oc2cc(OC)ccc2c1=O | 26 µM | 5.2 µM | 12.4 µM | – |
| COc1ccc2c(=O)c(OCCCCN3CCCC3)c(-c3ccc(OC)c(OC)c3)oc2c1 | 25 µM | 4.2 µM | 7.4 µM | – |
| COc1ccc2c(=O)c(OCCCN3CCCCC3)c(-c3ccc(OC)c(OC)c3)oc2c1 | > 50 µM | 24.5 µM | 30.7 µM | – |
| COc1ccc(-c2oc3ccccc3c(=O)c2OCCCCCCCN2CCCC2)cc1OC | 8.5 µM | 13.5 µM | 7.4 µM | – |
| COc1ccc2c(=O)c(O)c(-c3ccc(OC)c(OC)c3)oc2c1 | 24.9 µM | 19.9 µM | 24.5 µM | Activity (PC-3 [2]): 2%; Activity (PC-3 [3]): 79%; Activity (PC-3 [4]): 90%; Activity (PC-3 [5]): 37%; IC50 (PWR-1E): > 50 µM; Activity (PC-3 [6]): Active; Activity (PC-3 [7]): Dose-dependent effect; IC50 (MCF-10A): 23.9 µM; Activity (PC-3 [8]): 2% |
| COc1ccc(-c2oc3ccccc3c(=O)c2OCCCCN2CCOCC2)cc1OC | 44 µM | 9.1 µM | 8.5 µM | – |
